Reference: ChEMBL document CHEMBL1121475, “Inhibitors of indoleethylamine N-methyltransferase. Derivatives of 3-methyl-2-thiazolidinimine. In vitro, in vivo, and metabolic studies” (J Med Chem, 1980)

Experiments:
Oryctolagus cuniculus [1] = assay: 100 mg/kg of [14C]- radiolabeled compound was orally administered in rabbit3, and radioactivity content in urine was estimated at total hours; conditions: rabbit, in vivo, po
Oryctolagus cuniculus [2] = assay: Evaluation of formation of 3-Methyl-thiazolidin-2-ylideneamine from the radiolabeled compound, orally administered, from rabbit 2,4 kidney was analyzed by Gas-liquid chromatographic analysis; assay type: ADME, organism-based; conditions: in vivo, po
Procedure, shortened: (§1)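 Rabbit 2 was gavaged twice with [14C]-labelled parent amide, 100 mg/kg each dose (204.6 dpm/μg), 2 h apart, and killed 2 h after the second dose. Urine (0-4 h), blood, liver, lung and kidney were taken. The metabolite was measured by GLC of trimethylsilyl derivatives (3% OV-210, 95 °C, internal standard 3-ethyl-2-thiazolidinimine). Values are % of radioactivity as metabolite, mean of two determinations.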

Oryctolagus cuniculus [3] = assay: Percent of 3-Methyl-thiazolidin-2-ylideneamine as administered dose was reported in rabbit 1; assay type: ADME, organism-based; conditions: in vivo
[4] = tested on: Indolethylamine N-methyltransferase (Oryctolagus cuniculus); assay: Compound tested for inhibitory activity against rabbit lung Indoleethylamine-N-methyltransferase at 5 mg/kg intravenously*p< 0.05
Oryctolagus cuniculus [5] = assay: 100 mg/kg of [14C]- radiolabeled compound was orally (gavage) injected in rabbit kidney, and radioactivity content in feces was estimated; assay type: ADME, organism-based; conditions: in vivo, po
Procedure, shortened: (§2)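 Rabbit given 100 mg/kg [14C]-labelled drug by gavage, 204.6 dpm/μg, in water/0.1 N HCl at 6.66 mg/mL. Rabbit 1 was killed at 2 h and liver, lung, kidney and blood taken; tissue values are μg equivalents/g and tissue:plasma ratio. Rabbit 3 was kept for urine (0-24, 24-48, 48-72 h) and feces (0-48 h), expressed as % of dose.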

Oryctolagus cuniculus [6] = assay: 100 mg/kg of [14C]- radiolabeled compound was orally (gavage) injected in rabbit 1 lung, and radioactivity content in feces was estimated at; assay type: ADME, organism-based; conditions: in vivo, po
Procedure, shortened: as §2

Oryctolagus cuniculus [7] = assay: Evaluation of formation of 3-Methyl-thiazolidin-2-ylideneamine from the radiolabeled compound, orally administered, from rabbit 1 urine was analyzed at 0-2 hr by Gas-liquid chromatographic analysis; conditions: in vivo, po
Oryctolagus cuniculus [8] = assay: Percent of 3-Methyl-thiazolidin-2-ylideneamine as administered dose was reported in rabbit 4 by Gas-liquid chromatographic analysis; assay type: ADME, organism-based; conditions: in vivo
Procedure, shortened: (§3)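 Rabbits 3 (single 100 mg/kg) and 4 (two 100 mg/kg doses 2 h apart) were gavaged with [14C]-labelled parent amide (204.6 dpm/μg). They were not killed; urine was collected 0-24 h. The metabolite was quantified by GLC of trimethylsilylated extracts against an internal-standard peak-height-ratio curve. Results are given as % of urinary radioactivity or % of administered dose, mean of two determinations.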

Oryctolagus cuniculus [9] = assay: Percent of 3-Methyl-thiazolidin-2-ylideneamine as administered dose was reported in rabbit 2; assay type: ADME, organism-based; conditions: in vivo
Oryctolagus cuniculus [10] = assay: Radioactivity measurements were performed following oral administration of the 100 mg/kg in rabbit 6 after 2 hr in plasma; assay type: ADME, organism-based; set-up: dose 100 mg/kg, route oral; conditions: in vivo
Procedure, shortened: (§4)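 Male rabbits (900-1060 g) received [14C]-labelled parent amide, 100 mg/kg (251.7 dpm/μg, pH about 4.5), by gavage. At 2 or 6 h they were killed by air injection into the ear vein. Blood was drawn by cardiac puncture; brain and lung were homogenized in water (1 g = 10 mL). Radioactivity is expressed as μg equivalents of parent per g or mL.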

Oryctolagus cuniculus [11] = assay: 100 mg/kg of [14C]- radiolabeled compound was orally administered in rabbit3, and radioactivity content in feces was estimated at 0-48 hr; conditions: rabbit, in vivo, po
Oryctolagus cuniculus [12] = assay: Evaluation of formation of 3-Methyl-thiazolidin-2-ylideneamine from the radiolabeled compound, orally administered, from rabbit 2 urine was analyzed at 0-2 hr by Gas-liquid chromatographic analysis; assay type: ADME, organism-based; conditions: in vivo, po, in the assay text read “0-4 hr” for “0-2 hr”
Procedure, shortened: as §1

Oryctolagus cuniculus [13] = assay: Evaluation of formation of 3-Methyl-thiazolidin-2-ylideneamine from the radiolabeled compound, orally administered, from rabbit 3 urine was analyzed at 0-2 hr by Gas-liquid chromatographic analysis; assay type: ADME, organism-based; conditions: in vivo, po, in the assay text read “0-24 hr” for “0-2 hr”
Procedure, shortened: as §3

Oryctolagus cuniculus [14] = assay: 200 mg/kg of [14C]- radiolabeled compound was orally administered in rabbit4, and radioactivity content in urine was estimated at; conditions: rabbit, in vivo, po
Oryctolagus cuniculus [15] = assay: Evaluation of formation of 3-Methyl-thiazolidin-2-ylideneamine from the radiolabeled compound, orally administered, from rabbit 2,4 lung was analyzed by Gas-liquid chromatographic analysis; assay type: ADME, organism-based; conditions: in vivo, po
Procedure, shortened: as §1

Oryctolagus cuniculus [16] = assay: 200 mg/kg of [14C]- radiolabeled compound was orally administered in rabbit2, and radioactivity content in urine was estimated at 0-4 hr; conditions: rabbit, in vivo, po
[17] = tested on: Indolethylamine N-methyltransferase (Oryctolagus cuniculus); assay: In vivo evaluation of specific activity against rabbit lung Indoleethylamine-N-methyltransferase at oral dose of 25 mg/kg
Oryctolagus cuniculus [18] = assay: 100 mg/kg of [14C]- radiolabeled compound was orally (gavage) administered in rabbit3, and radioactivity content in urine was estimated at 48-72 h; conditions: rabbit, in vivo, po
[19] = Dose that causes approximately 50% lethality in mice, when given perorally; assay type: ADME, organism-based; conditions: mouse, in vivo, po
Procedure, shortened: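 Mice in groups of one to three were dosed orally. Deaths were scored on day 7 after dosing, and the LD50 was obtained by graphical interpolation.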

Oryctolagus cuniculus [20] = assay: Evaluation of formation of 3-Methyl-thiazolidin-2-ylideneamine from the radiolabeled compound, orally administered, from rabbit 1,2 lung was analyzed by Gas-liquid chromatographic analysis; assay type: ADME, organism-based; conditions: in vivo, po
Procedure, shortened: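 Rabbit 1 was given [14C]-labelled parent amide, 100 mg/kg (204.6 dpm/μg), orally by gavage and killed 2 h later. Urine (0-2 h), blood, liver, lung and kidney were collected. Samples were extracted, trimethylsilylated with BSA/pyridine at 70 °C for 12-16 h, and run by GLC on 3% OV-210 at 95 °C against the internal standard 3-ethyl-2-thiazolidinimine. Output is % of radioactivity present as the metabolite, mean of two determinations.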

Oryctolagus cuniculus [21] = assay: 100 mg/kg of [14C]- radiolabeled compound was orally (gavage) administered in rabbit3, and radioactivity content in urine was estimated at 24-48 h; conditions: rabbit, in vivo, po
Oryctolagus cuniculus [22] = assay: Radioactivity measurements were performed following oral administration of the 100 mg/kg in rabbit 5 after 2 hr in plasma; assay type: ADME, organism-based; set-up: dose 100 mg/kg, route oral; conditions: in vivo
Procedure, shortened: as §4

Oryctolagus cuniculus [23] = assay: 100 mg/kg of [14C]- radiolabeled compound was orally administered in rabbit1, and radioactivity content in urine was estimated at 0-2 hr; conditions: rabbit, in vivo, po
Oryctolagus cuniculus [24] = assay: 100 mg/kg of [14C]- radiolabeled compound was orally administered in rabbit3, and radioactivity content in urine was estimated at 0-24 hr; conditions: rabbit, in vivo, po

SMILES: CN1CCS/C1=N\C(=O)CCC(=O)/N=C1/SCCN1C
- Administered dose (Oryctolagus cuniculus [1]): 86.9%
- Radioactivity (Oryctolagus cuniculus [2]): 65.3%
- Administered dose (Oryctolagus cuniculus [3]): 27.9%
- inhibition [4]: 64%
- Tissue concentration (Oryctolagus cuniculus [5]): 211 µg/g
- Tissue to plasma ratio (Oryctolagus cuniculus [6]): 1.5
- Percent of urinary radioactivity (Oryctolagus cuniculus [7]): 57.2%
- Administered dose (Oryctolagus cuniculus [8]): 41.3%
- Administered dose (Oryctolagus cuniculus [9]): 10.8%
- Radioactivity level (Oryctolagus cuniculus [10]): 21.1 µg/mL
- Administered dose (Oryctolagus cuniculus [11]): 3.8%
- Radioactivity (Oryctolagus cuniculus [12]): 44.7%
- Radioactivity (Oryctolagus cuniculus [13]): 51.3%
- Administered dose (Oryctolagus cuniculus [14]): 87.1%
- Radioactivity (Oryctolagus cuniculus [15]): 75.4%
- Administered dose (Oryctolagus cuniculus [16]): 24%
- Specific activity [17]: 14100 dpm
- Administered dose (Oryctolagus cuniculus [18]): 0.2%
- LD50 [19]: 1460 mg/kg
- Radioactivity (Oryctolagus cuniculus [20]): 92.9%
- Administered dose (Oryctolagus cuniculus [21]): 0.8%
- Radioactivity level (Oryctolagus cuniculus [22]): 14.2 µg/mL
- Administered dose (Oryctolagus cuniculus [23]): 48.8%
- Administered dose (Oryctolagus cuniculus [24]): 85.9%
